Consider six molecules from PMC6626068 (Journal of Advanced Research, 2019).

Where two headings read alike, the source gives them in different places. Where only a bound is given, the exact number is not on record here.

Common to all, as to format: cell-based
The test system of one assay is HepG2. The experiment in a line: MTT cytotoxicity assay, HepG2 cells. The conditions noted are these: read-out: IC50 (μM) HepG2. Summed up:
(§1)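 Cells were grown in DMEM with 10% FBS and 1% penicillin/streptomycin at 37 °C under 5% CO₂, then seeded at 1 × 10⁴ cells/well. After 24 h they received the test compound at 0, 2.5, 5, 10, 20 and 40 μM for 72 h, with doxorubicin as positive control. MTT (5 mg/mL stock) was added for 4 h, formazan dissolved in DMSO for 10 min, A570 read, and IC50 calculated.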
On the technique in general: Tetrazolium assays rely on reduction of a dye to a coloured formazan, in cell work by metabolically active cells.

The test system of another assay is HeLa. The experiment in a line: MTT cytotoxicity assay, HeLa cells. Particulars: 72 h; for IC50: read-out: IC50 (μM) HeLa. Summed up:
as §1

The test system of the next assay is HCT-116. Briefly: MTT cytotoxicity assay, HCT-116 cells. The conditions noted are these: read-out: IC50 (μM) HCT-116. Summed up: as §1
The test system of another assay is MDA-MB-231. The experiment in a line: MTT cytotoxicity assay, MDA-MB-231 cells. The conditions noted are these: read-out: IC50 (μM) MDA-MB-231. The procedure, abridged: as §1
The test system of the next assay is HUVEC. Briefly: MTT cytotoxicity assay, normal cell line HUVEC. Particulars: read-out: IC50 (μM) HUVEC, 72 h.
The next assay has as its system MCF-7. Briefly: MTT cytotoxicity assay, MCF-7 cells. Particulars: for IC50: read-out: IC50 (μM) MCF-7. Summed up:
as §1

Another assay concerns MCF-7 cells. Briefly: Annexin V/PI double staining flow cytometry, MCF-7. The conditions noted are these: MCF-7, 1 μM, 48 h (positive control).
A further assay has as its system HeLa cells. Briefly: Annexin V/PI double staining flow cytometry, HeLa. The conditions noted are these: 1 μM, 48 h (positive control). In general terms: In flow cytometry, cells or beads pass a laser one at a time.
The test system of another assay is GFP-LC3-HeLa cells. Briefly: Autophagy detection using GFP-LC3 expression in HeLa cells. Particulars: 25 μM, 24 h, observation control. Summed up:
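HeLa cells stably expressing GFP-LC3, grown in 24-well plates, were exposed to the test compound for 24 h, either at 10 μM for screening or at 2.5, 5, 10 and 20 μM. Chloroquine phosphate at 25 μM served as the observation control. GFP-LC3 puncta were imaged by fluorescence microscopy, and dots per cell were counted.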

As usually defined, the IC50 is the point on the concentration scale where inhibition reaches its midpoint. Turning to “3,9-dihydroxypterocarp-6a-en [Compound 17]”, the IC50 is 34.2 ± 1.87 µM with HepG2 (MTT, 72 h, means ± SEM (n = 3)); 36.1 ± 7.34 µM with HeLa (MTT, means ± SEM (n = 3)); 39.7 ± 2.06 µM in the assay on HCT-116 (MTT, 72 h, means ± SEM (n = 3)); 36.8 ± 5.61 µM in the assay on MDA-MB-231 (MTT, 72 h, means ± SEM (n = 3)); > 50 µM with HUVEC (normal cell line, MTT, compounds at 50 μM, means ± SEM (n = 3)); 30.3 ± 1.32 µM in the assay with MCF-7 (MTT, 72 h, means ± SEM (n = 3)).
Consider `COc1cc2c(c(OC)c1OC)-c1ccc(OC)c(=O)cc1[C@@H](NC(C)=O)CC2` [Colchicine, colchicine], for which the “apoptosis rate (early + late apoptotic cells)” value with MCF-7 cells was 38.01%; in the assay with HeLa cells, 45.62%.
Turning to `COc1cc(OC)c(-c2coc3c(CC=C(C)C)c(OC)c(OC)cc3c2=O)cc1OC` [Compound 4, 8-(γ, γ-dimethylallyl)-6,7,2′,4′,5′-pentamethoxyisoflavone], the IC50 in the assay on HepG2 (Homo sapiens, HepG2, 72 h) was 8.74 ± 0.83 µM; in the assay on HeLa (Homo sapiens) it was 7.86 ± 1.21 µM; in the assay with HCT-116 (Homo sapiens, HCT-116, 72 h) it was 8.61 ± 0.72 µM; with MDA-MB-231 (Homo sapiens, MDA-MB-231, 72 h) it was 15.8 ± 2.15 µM; with HUVEC (Homo sapiens, HUVEC), > 50 µM; with MCF-7 (Homo sapiens, MCF7, 72 h) it was 18.5 ± 0.51 µM. In addition, in the assay with HeLa (50 μM, MTT), the “growth inhibition of HeLa cells (primary screening)” value was “most active”. Further, the “growth inhibition of MCF-7 cells (primary screening)” value in the assay on MCF-7 (50 μM, 72 h, MTT) is “most active”.
Turning to `COc1cc(-c2coc3c(CC=C(C)C)c(OC)c(OC)c(O)c3c2=O)c(OC)cc1O` [Compound 5, 8-(γ, γ-dimethylallyl)-5,4′-dihydroxy-6,7,2′,5′-tetramethoxyisoflavone], the IC50 in the assay on HepG2 (Homo sapiens, HepG2, 72 h) was 31.6 ± 2.06 µM; with HeLa (Homo sapiens) it was 35.7 ± 3.91 µM; with HCT-116 (Homo sapiens, HCT-116, 72 h), 25.9 ± 0.85 µM; in the assay on MDA-MB-231 (Homo sapiens, MDA-MB-231, 72 h) it was 27.6 ± 4.54 µM; in the assay on HUVEC (Homo sapiens, HUVEC), > 50 µM; in the assay on MCF-7 (Homo sapiens, MCF7, 72 h), 35.1 ± 1.44 µM.
As to `COc1cccc2c1C(=O)c1c(O)c3c(c(O)c1C2=O)C[C@@](O)(C(=O)CO)C[C@@H]3O[C@H]1C[C@H](N)[C@H](O)[C@H](C)O1` [Doxorubicin, reference compound], the IC50 with HepG2 (Homo sapiens, HepG2, 72 h) came out at 0.02 ± 0.002 µM; in the assay with HeLa (Homo sapiens), 0.03 ± 0.001 µM; in the assay on HCT-116 (Homo sapiens, HCT-116, 72 h), 0.03 ± 0.003 µM; in the assay with MDA-MB-231 (Homo sapiens, MDA-MB-231, 72 h), 0.03 ± 0.002 µM; in the assay with HUVEC (Homo sapiens, HUVEC), 0.04 ± 0.005 µM; in the assay on MCF-7 (Homo sapiens, MCF7, 72 h) it was 0.02 ± 0.003 µM.
`CCN(CC)CCCC(C)Nc1ccnc2cc(Cl)ccc12` (centres unmarked) [chloroquine phosphate]: in the assay on GFP-LC3-HeLa cells, the “GFP-LC3 dots (autophagosomes)” value was “obvious increase in the GFP-LC3 dots”.
